Assay results from ChEMBL document CHEMBL3627671, “Novel derivatives of nitro-substituted salicylic acids: Synthesis, antimicrobial activity and cytotoxicity” (Bioorg Med Chem, 2015).
In brackets after ≈: the same amount, converted by molar mass.

Experiments:
Format in all cases: functional
Enterococcus sp. [1] = assay: Antibacterial activity against Enterococcus sp. J 14365/08 after 48 hrs by microdilution broth method; details: J 14365/08, 48 h
Summary of the method: (§1)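 Mueller-Hinton broth microdilution (modified M07-A07), pH 7.4 (±0.2). Compounds dissolved in DMSO, tested at final 500 to 0.49 µmol/L. Inoculum in sterile water matched to 0.5 McFarland. Incubated in the dark, humid atmosphere, 35 °C, read at 24 and 48 h visually and at 540 nm. MIC taken as ≥95% growth reduction (IC95) versus control.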

Escherichia coli [2] = assay: Antibacterial activity against Escherichia coli CCM4517 after 48 hrs by microdilution broth method; details: CCM4517, 48 h; summary of the method: as §1
Candida tropicalis [3] = assay: Antifungal activity against Candida tropicalis 156 after 48 hrs by microdilution broth method; details: Candida tropicalis, 156, 48 h
Summary of the method: (§2)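 CLSI M27-A3 broth microdilution in RPMI 1640 with glutamine, buffered to pH 7.0 with MOPS; DMSO diluent. Yeast inoculum 5 × 10^3 ± 0.2 CFU/mL. Moulds grown on Sabouraud agar 3–10 days before spore harvest, final inoculum 0.5-5 × 10^4 CFU/mL, checked in a Bürker chamber. Incubated dark, humid, 35 °C, read at 24 and 48 h visually and at 540 nm. MIC taken as ≥80% (yeasts) or ≥50% (filamentous) growth reduction versus control.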

Staphylococcus aureus [4] = assay: Antibacterial activity against methicillin-resistant Staphylococcus aureus H 5996/08 after 48 hrs by microdilution broth method; details: H 5996/08, 48 h
Mycobacterium avium [5] = assay: Antimycobacterial activity against Mycobacterium avium 330/80 after 14 days; details: 330/80, 336 h
Escherichia coli [6] = assay: Antibacterial activity against Escherichia coli CCM4517 after 24 hrs by microdilution broth method; details: CCM4517, 24 h; summary of the method: as §1
Staphylococcus aureus [7] = assay: Antibacterial activity against Staphylococcus aureus CCM 4516/08 after 48 hrs by microdilution broth method; details: CCM 4516/08, 48 h
Candida tropicalis [8] = assay: Antifungal activity against Candida tropicalis 156 after 24 hrs by microdilution broth method; details: Candida tropicalis, 156, 24 h; summary of the method: as §2
[9] = tested on: Mycobacterium tuberculosis; assay: Antimycobacterial activity against Mycobacterium tuberculosis H37Rv 331/88 after 14 days; details: H37Rv 331/88, 336 h
Mycobacterium kansasii [10] = assay: Antimycobacterial activity against Mycobacterium kansasii 6509/96 after 14 days; details: 6509/96, 336 h
Summary of the method: (§3)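 Šula's semisynthetic medium micromethod at 37 °C, read after 7, 14 and 21 days. The 1.0 McFarland suspension was diluted 10^-4. MIC determined. 6509/96 is a clinical isolate.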

Mycobacterium kansasii [11] = assay: Antimycobacterial activity against Mycobacterium kansasii 235/80 after 14 days; details: 235/80, 336 h; summary of the method: as §3
Candida albicans [12] = assay: Antifungal activity against Candida albicans ATCC 44859 after 48 hrs by microdilution broth method; details: ATCC 44859, 48 h; summary of the method: as §2
Klebsiella pneumoniae [13] = assay: Antibacterial activity against ESBL-positive Klebsiella pneumoniae J 14368/08 after 24 hrs by microdilution broth method; details: J 14368/08, 24 h; summary of the method: as §1
Pseudomonas aeruginosa [14] = assay: Antibacterial activity against Pseudomonas aeruginosa CCM 1961 after 48 hrs by microdilution broth method; details: CCM 1961, 48 h; summary of the method: as §1
Mycobacterium kansasii [15] = assay: Antimycobacterial activity against Mycobacterium kansasii 235/80 after 7 days; details: 235/80, 168 h; summary of the method: as §3
Mycobacterium kansasii [16] = assay: Antimycobacterial activity against Mycobacterium kansasii 6509/96 after 21 days; details: 6509/96, 504 h; summary of the method: as §3
[17] = tested on: Trichophyton mentagrophytes; assay: Antifungal activity against Trichophyton mentagrophytes 445 after 24 hrs by microdilution broth method; details: Trichophyton mentagrophytes, 445, 24 h
[18] = tested on: Staphylococcus epidermidis; assay: Antibacterial activity against Staphylococcus epidermidis H 6966/08 after 24 hrs by microdilution broth method; details: H 6966/08, 24 h; summary of the method: as §1
Klebsiella pneumoniae [19] = assay: Antibacterial activity against ESBL-positive Klebsiella pneumoniae J 14368/08 after 48 hrs by microdilution broth method; details: J 14368/08, 48 h; summary of the method: as §1
Staphylococcus aureus [20] = assay: Antibacterial activity against Staphylococcus aureus CCM 4516/08 after 24 hrs by microdilution broth method; details: CCM 4516/08, 24 h
Trichosporon asahii [21] = assay: Antifungal activity against Trichosporon asahii 1188 after 24 hrs by microdilution broth method; details: Trichosporon asahii, 1188, 24 h; summary of the method: as §2
[22] = tested on: Staphylococcus epidermidis; assay: Antibacterial activity against Staphylococcus epidermidis H 6966/08 after 48 hrs by microdilution broth method; details: H 6966/08, 48 h; summary of the method: as §1
Candida albicans [23] = assay: Antifungal activity against Candida albicans ATCC 44859 after 24 hrs by microdilution broth method; details: ATCC 44859, 24 h; summary of the method: as §2
Mycobacterium kansasii [24] = assay: Antimycobacterial activity against Mycobacterium kansasii 235/80 after 21 days; details: 235/80, 504 h; summary of the method: as §3
[25] = tested on: Mycobacterium tuberculosis; assay: Antimycobacterial activity against Mycobacterium tuberculosis H37Rv 331/88 after 21 days; details: H37Rv 331/88, 504 h
Mycobacterium avium [26] = assay: Antimycobacterial activity against Mycobacterium avium 330/80 after 21 days; details: 330/80, 504 h
[27] = tested on: Trichophyton mentagrophytes; assay: Antifungal activity against Trichophyton mentagrophytes 445 after 48 hrs by microdilution broth method; details: Trichophyton mentagrophytes, 445, 48 h
Staphylococcus aureus [28] = assay: Antibacterial activity against methicillin-resistant Staphylococcus aureus H 5996/08 after 24 hrs by microdilution broth method; details: H 5996/08, 24 h
Trichosporon asahii [29] = assay: Antifungal activity against Trichosporon asahii 1188 after 48 hrs by microdilution broth method; details: Trichosporon asahii, 1188, 48 h; summary of the method: as §2
Klebsiella pneumoniae [30] = assay: Antibacterial activity against Klebsiella pneumoniae D 11750/08 after 24 hrs by microdilution broth method; details: D 11750/08, 24 h; summary of the method: as §1
Mycobacterium kansasii [31] = assay: Antimycobacterial activity against Mycobacterium kansasii 6509/96 after 7 days; details: 6509/96, 168 h; summary of the method: as §3
Pseudomonas aeruginosa [32] = assay: Antibacterial activity against Pseudomonas aeruginosa CCM 1961 after 24 hrs by microdilution broth method; details: CCM 1961, 24 h; summary of the method: as §1
Aspergillus fumigatus [33] = assay: Antifungal activity against Aspergillus fumigatus 231 after 24 hrs by microdilution broth method; details: Aspergillus fumigatus, 231, 24 h; summary of the method: as §2
Nakaseomyces glabratus [34] = assay: Antifungal activity against Candida glabrata 20/I after 48 hrs by microdilution broth method; summary of the method: as §2
Lichtheimia corymbifera [35] = assay: Antifungal activity against Absidia corymbifera 272 after 24 hrs by microdilution broth method; details: Lichtheimia corymbifera, 272, 24 h; summary of the method: as §2
Pichia kudriavzevii [36] = assay: Antifungal activity against Candida krusei E28 after 24 hrs by microdilution broth method; details: E28, 24 h; summary of the method: as §2
Lichtheimia corymbifera [37] = assay: Antifungal activity against Absidia corymbifera 272 after 48 hrs by microdilution broth method; details: Lichtheimia corymbifera, 272, 48 h; summary of the method: as §2
Aspergillus fumigatus [38] = assay: Antifungal activity against Aspergillus fumigatus 231 after 48 hrs by microdilution broth method; details: Aspergillus fumigatus, 231, 48 h; summary of the method: as §2
Nakaseomyces glabratus [39] = assay: Antifungal activity against Candida glabrata 20/I after 24 hrs by microdilution broth method; summary of the method: as §2
Klebsiella pneumoniae [40] = assay: Antibacterial activity against Klebsiella pneumoniae D 11750/08 after 48 hrs by microdilution broth method; details: D 11750/08, 48 h; summary of the method: as §1
Enterococcus sp. [41] = assay: Antibacterial activity against Enterococcus sp. J 14365/08 after 24 hrs by microdilution broth method; details: J 14365/08, 24 h; summary of the method: as §1
Pichia kudriavzevii [42] = assay: Antifungal activity against Candida krusei E28 after 48 hrs by microdilution broth method; details: E28, 48 h; summary of the method: as §2

## O=C(Nc1ccc([N+](=O)[O-])cc1)c1ccc([N+](=O)[O-])cc1O
Enterococcus sp. [1]
  MIC: > 500 µM
Escherichia coli [2]
  MIC: > 500 µM
Candida tropicalis [3]
  MIC: > 500 µM
Staphylococcus aureus [4]
  MIC: 31.2 µM (≈ 9.48 µg/mL)
Mycobacterium avium [5]
  MIC: 62.5 µM (≈ 19 µg/mL)
Escherichia coli [6]
  MIC: 500 µM (≈ 152 µg/mL)
Staphylococcus aureus [7]
  MIC: 62.5 µM (≈ 19 µg/mL)
Candida tropicalis [8]
  MIC: > 500 µM
[9]
  MIC: 8 µM (≈ 2.43 µg/mL)
Mycobacterium kansasii [10]
  MIC: 32 µM (≈ 9.7 µg/mL)
Mycobacterium kansasii [11]
  MIC: 16 µM (≈ 4.85 µg/mL)
Candida albicans [12]
  MIC: > 500 µM
Klebsiella pneumoniae [13]
  MIC: 500 µM (≈ 152 µg/mL)
Pseudomonas aeruginosa [14]
  MIC: > 500 µM
Mycobacterium kansasii [15]
  MIC: 8 µM (≈ 2.43 µg/mL)
Mycobacterium kansasii [16]
  MIC: 32 µM (≈ 9.7 µg/mL)
[17]
  MIC: > 500 µM
[18]
  MIC: 62.5 µM (≈ 19 µg/mL)
Klebsiella pneumoniae [19]
  MIC: > 500 µM
Staphylococcus aureus [20]
  MIC: 62.5 µM (≈ 19 µg/mL)
Trichosporon asahii [21]
  MIC: > 500 µM
[22]
  MIC: 62.5 µM (≈ 19 µg/mL)
Candida albicans [23]
  MIC: > 500 µM
Mycobacterium kansasii [24]
  MIC: 32 µM (≈ 9.7 µg/mL)
[25]
  MIC: 16 µM (≈ 4.85 µg/mL)
Mycobacterium avium [26]
  MIC: 62.5 µM (≈ 19 µg/mL)
[27]
  MIC: > 500 µM
Staphylococcus aureus [28]
  MIC: 31.2 µM (≈ 9.48 µg/mL)
Trichosporon asahii [29]
  MIC: > 500 µM
Klebsiella pneumoniae [30]
  MIC: 500 µM (≈ 152 µg/mL)
Mycobacterium kansasii [31]
  MIC: 32 µM (≈ 9.7 µg/mL)
Pseudomonas aeruginosa [32]
  MIC: 500 µM (≈ 152 µg/mL)
Aspergillus fumigatus [33]
  MIC: > 500 µM
Nakaseomyces glabratus [34]
  MIC: > 500 µM
Lichtheimia corymbifera [35]
  MIC: > 500 µM
Pichia kudriavzevii [36]
  MIC: > 500 µM
Lichtheimia corymbifera [37]
  MIC: > 500 µM
Aspergillus fumigatus [38]
  MIC: > 500 µM
Nakaseomyces glabratus [39]
  MIC: > 500 µM
Klebsiella pneumoniae [40]
  MIC: > 500 µM
Enterococcus sp. [41]
  MIC: 500 µM (≈ 152 µg/mL)
Pichia kudriavzevii [42]
  MIC: > 500 µM
